Data set [1] is described as follows: Effect on spontaneous locomotory activity in NMRI mouse at 1 to 10 mg/kg, ip measured for 30 mins. Type of data set: ADME, organism-based. The settings on record: in vivo, 0.5 h, dose 1-10 mg/kg. The procedure, abridged:
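Mice dosed ip at 1, 3 or 10 mg/kg in 0.9% NaCl, 30 min before test; chlorpromazine 3 mg/kg as depressive reference. Locomotion counted as infrared beam breaks in individual cages of an actimeter over 30 min. n = 8 per group; analyzed by ANOVA.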

For data set [2], the target named is T1, 5-hydroxytryptamine receptor 6 (Homo sapiens, UniProt P50406). Description: Displacement of [3H]-LSD from human 5HT6 receptor expressed in HEK293 cell membrane measured after 60 mins. Type of data set: cell membranes.
The target of data set [3] is T1, 5-hydroxytryptamine receptor 6. Description: Antagonist activity at human 5HT6 receptor expressed in COS-7 cells assessed as inhibition of 5HT-induced cAMP accumulation preincubated for 7 mins followed by 5-HT addition and measured after 10 mins by HTRF assay. In kind it is functional, cell-based, COS7. The procedure, abridged:
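COS-7 cells grown in DMEM with 10% dialyzed FCS, transiently transfected by electroporation with HA-tagged 5-HT6R plasmid, seeded. 24 h later, ligands added at 37 °C for 7 min. Cells lysed in 0.1% Triton X-100 and cAMP read by HTRF. Log IC50 is mean ± SEM of three experiments.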

A short description of data set [4]: Toxicity of compound in ip dosed NMRI mouse assessed as mortality after 24 hrs. The settings on record: in vivo. In kind it is organism-based. The procedure, abridged: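 Mice in groups of four given 1, 10 or 100 mg/kg ip in 0.9% NaCl. Behavioral and neurological signs scored by standardized observation at 30 min, 3 h and 24 h. Approximate LD50 from mortality at 24 h. Amphetamine 2 mg/kg and chlorpromazine 10 mg/kg served as references.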

In data set [5] the target is T1, 5-hydroxytryptamine receptor 6. Kind of data set: Displacement of [3H]-LSD from human 5HT6 receptor expressed in HEK293 cell membrane at 10^-6 M measured after 60 mins relative to control. Type of data set: cell membranes. The settings on record: dose 1.0 µM. The procedure, abridged: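 Membranes of HEK-293 cells transiently expressing human 5-HT6R (4 µg protein) incubated in duplicate for 60 min at 37 °C with 2.5 nM [3H]-LSD and drug at 10^-6 or 10^-8 M. Buffer was 25 mM Tris-HCl pH 7.4 with 0.5 mM EDTA. Filtered on GF/C and washed with ice-cold Tris buffer. Non-specific binding defined with 100 µM serotonin.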

The target in data set [6] is T2, Acetylcholinesterase (Homo sapiens, UniProt P22303). Kind of data set: Inhibition of human erythrocyte AChE at 10^-6 M using acetylthiocholine iodide as substrate peincubated for 5 mins followed by substrate addition by DTNB-reagent based Ellman's method relative to control. As to conditions: dose 1.0 µM. The procedure, abridged:
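Human erythrocyte AChE diluted in 20 mM HEPES pH 8 with 0.1% Triton X-100 (0.05 U final). Preincubated 5 min at 25 °C with compound and 0.3 mM DTNB in phosphate buffer pH 7.4. Reaction started with 1 mM acetylthiocholine iodide.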

For data set [7], the system named is Mus musculus. Kind of data set: Reversal of MK801-induced working memory deficit in NMRI mouse assessed as increase in spontaneous alteration at 10 mg/kg, ip measured after 30 mins by Y-maze test. In kind it is functional, organism-based. The procedure, abridged:
(§1)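 Compound 10 mg/kg ip in 0.9% NaCl given 30 min before test. Scopolamine 0.5 mg/kg or MK801 0.1 mg/kg given sc 20 min before test to induce the deficit. Mouse placed in a three-arm Y maze for a 5 min session; arm-entry sequence recorded by an observer to score spontaneous alternation. n = 9 per group.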

Data set [8] has as its system Mus musculus. Kind of data set: Reversal of scopolamine-induced working memory deficit in NMRI mouse assessed as increase in spontaneous alteration at 10 mg/kg, ip measured after 30 mins by Y-maze test. In kind it is functional, organism-based. The procedure, abridged: as §1
The species entered for the next data set is Homo sapiens. Description: Selectivity index, ratio of IC50 for human BuChE to IC50 for human erythrocyte AChE.
The target of data set [9] is T1, 5-hydroxytryptamine receptor 6. Kind of data set: Displacement of [3H]-LSD from human 5HT6 receptor expressed in HEK293 cell membrane at 10^-5 M measured after 60 mins relative to control. Type of data set: cell membranes. The settings on record: dose 10.0 µM.
Data set [10] has as its target T3, Cholinesterase (Homo sapiens, UniProt P06276). Kind of data set: Inhibition of human BuChE at 10^-5 M using butyrylthiocholine iodide as substrate peincubated for 5 mins followed by substrate addition by DTNB-reagent based Ellman's method relative to control. The settings on record: dose 10.0 µM.
Data set [11] deals with Cholinesterase (Equus caballus) (UniProt P81908). Description: Mixed type inhibition of equine BuchE at 10 to 500 nM using varying levels of butyrylthiocholine iodide as substrate by Lineweaver-Burk plot analysis. The settings on record: dose 10-500 nM. The procedure, abridged: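 Ellman method with equine BuChE. Butyrylthiocholine iodide varied from 0.1 to 1 mM, inhibitor at 10, 50, 100 and 500 nM. Double-reciprocal plots of 1/velocity versus 1/[substrate] used to assign the inhibition mode.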

Data set [12] concerns the target T3, Cholinesterase. Kind of data set: Inhibition of human BuChE using butyrylthiocholine iodide as substrate peincubated for 5 mins followed by substrate addition by DTNB-reagent based Ellman's method.
In data set [13] the target is T2, Acetylcholinesterase. Description: Inhibition of human erythrocyte AChE using acetylthiocholine iodide as substrate peincubated for 5 mins followed by substrate addition by DTNB-reagent based Ellman's method.
The nature of data set [14]: Stability of compound in PBS buffer at pH 7.4 assessed as equine BuChE mediated decarbamoylation of compound at 5 uM incubated for 24 hrs by HPLC-LC/MS analysis. Type of data set: physicochemical. As to conditions: pH 7.4, 24 h. The procedure, abridged:
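Compound (5 µM) incubated in PBS pH 7.4 at 25 °C with 250 U/mL BuChE, or without enzyme as control. After incubation, extracted with ethyl acetate, evaporated and taken up in acetonitrile. Analyzed by C18 reversed-phase HPLC (water/acetonitrile with 0.1% formic acid, detection 280 nm) and LC-MS.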

In data set [15] the target is T1, 5-hydroxytryptamine receptor 6. Description: Antagonist activity at human 5HT6 receptor expressed in COS-7 cells assessed as inhibition of 5HT-induced cAMP accumulation preincubated for 7 mins followed by 5-HT addition and measured after 10 mins by HTRF assay relative to control. Type of data set: functional, cell-based. Set-up: scale not given: the % may be the effect or the level left. As to conditions: COS7, filed as antagonist. The procedure, abridged:
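COS-7 cells grown in DMEM with 10% dialyzed FCS, transiently transfected by electroporation with HA-tagged 5-HT6R plasmid, seeded. 24 h later, ligands added at 37 °C for 7 min. Then 5-HT (5.10^-7 M final) plus RO-20-1724 (0.1 mM final) added for 10 min at 37 °C. Cells lysed in 0.1% Triton X-100 and cAMP read by HTRF. Log IC50 is mean ± SEM of three experiments.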

Several values for one entry are separate records, joined by “and”; a condition that tells them apart may be missing. Equal values may be shown once. Activity calls are given as the source filed them. No cut-off for these calls is given here.

T2 sequence (P22303 whole entry): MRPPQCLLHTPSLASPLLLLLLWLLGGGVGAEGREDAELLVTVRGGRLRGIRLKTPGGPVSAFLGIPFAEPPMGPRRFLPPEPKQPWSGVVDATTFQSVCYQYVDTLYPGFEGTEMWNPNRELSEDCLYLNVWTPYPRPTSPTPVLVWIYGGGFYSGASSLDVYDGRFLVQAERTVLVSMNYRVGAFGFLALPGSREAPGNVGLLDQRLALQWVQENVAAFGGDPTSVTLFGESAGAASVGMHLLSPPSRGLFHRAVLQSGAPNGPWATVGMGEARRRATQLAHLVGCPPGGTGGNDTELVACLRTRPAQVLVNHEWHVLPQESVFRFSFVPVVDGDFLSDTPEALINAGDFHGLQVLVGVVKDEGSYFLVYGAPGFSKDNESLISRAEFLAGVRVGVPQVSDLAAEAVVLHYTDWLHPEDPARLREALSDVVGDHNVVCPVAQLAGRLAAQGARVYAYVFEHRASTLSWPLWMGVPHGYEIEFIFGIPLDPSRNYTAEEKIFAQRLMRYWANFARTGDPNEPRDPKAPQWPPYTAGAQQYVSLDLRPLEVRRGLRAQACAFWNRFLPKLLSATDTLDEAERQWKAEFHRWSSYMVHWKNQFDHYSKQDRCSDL
T1 sequence (P50406 whole entry): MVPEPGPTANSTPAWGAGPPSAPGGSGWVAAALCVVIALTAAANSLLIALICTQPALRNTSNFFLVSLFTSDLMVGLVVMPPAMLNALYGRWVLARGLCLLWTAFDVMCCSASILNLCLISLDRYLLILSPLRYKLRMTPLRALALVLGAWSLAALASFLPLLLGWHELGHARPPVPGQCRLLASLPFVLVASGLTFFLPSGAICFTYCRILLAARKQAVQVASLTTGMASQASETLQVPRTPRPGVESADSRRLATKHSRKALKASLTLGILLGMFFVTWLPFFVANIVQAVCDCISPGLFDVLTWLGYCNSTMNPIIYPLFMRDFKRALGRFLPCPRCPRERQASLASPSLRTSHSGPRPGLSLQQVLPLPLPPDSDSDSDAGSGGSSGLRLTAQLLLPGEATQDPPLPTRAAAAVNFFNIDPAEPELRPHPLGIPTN
T3 sequence (P06276 whole entry): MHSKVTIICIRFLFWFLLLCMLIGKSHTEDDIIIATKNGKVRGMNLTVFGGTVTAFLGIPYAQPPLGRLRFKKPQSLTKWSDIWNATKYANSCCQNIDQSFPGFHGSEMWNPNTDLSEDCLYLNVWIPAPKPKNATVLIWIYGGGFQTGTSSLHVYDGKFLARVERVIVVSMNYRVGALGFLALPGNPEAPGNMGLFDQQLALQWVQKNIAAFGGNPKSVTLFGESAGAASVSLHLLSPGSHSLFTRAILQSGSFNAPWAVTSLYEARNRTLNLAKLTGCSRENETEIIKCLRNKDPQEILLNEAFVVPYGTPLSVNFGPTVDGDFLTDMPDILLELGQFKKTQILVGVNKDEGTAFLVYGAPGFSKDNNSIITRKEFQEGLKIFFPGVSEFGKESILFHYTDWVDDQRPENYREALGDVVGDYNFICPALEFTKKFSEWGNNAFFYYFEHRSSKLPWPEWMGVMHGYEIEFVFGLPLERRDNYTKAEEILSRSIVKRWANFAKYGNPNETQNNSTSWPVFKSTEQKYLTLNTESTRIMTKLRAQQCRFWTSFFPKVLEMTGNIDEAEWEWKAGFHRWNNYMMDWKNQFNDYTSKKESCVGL
Cholinesterase (Equus caballus), sequence (P81908 whole entry): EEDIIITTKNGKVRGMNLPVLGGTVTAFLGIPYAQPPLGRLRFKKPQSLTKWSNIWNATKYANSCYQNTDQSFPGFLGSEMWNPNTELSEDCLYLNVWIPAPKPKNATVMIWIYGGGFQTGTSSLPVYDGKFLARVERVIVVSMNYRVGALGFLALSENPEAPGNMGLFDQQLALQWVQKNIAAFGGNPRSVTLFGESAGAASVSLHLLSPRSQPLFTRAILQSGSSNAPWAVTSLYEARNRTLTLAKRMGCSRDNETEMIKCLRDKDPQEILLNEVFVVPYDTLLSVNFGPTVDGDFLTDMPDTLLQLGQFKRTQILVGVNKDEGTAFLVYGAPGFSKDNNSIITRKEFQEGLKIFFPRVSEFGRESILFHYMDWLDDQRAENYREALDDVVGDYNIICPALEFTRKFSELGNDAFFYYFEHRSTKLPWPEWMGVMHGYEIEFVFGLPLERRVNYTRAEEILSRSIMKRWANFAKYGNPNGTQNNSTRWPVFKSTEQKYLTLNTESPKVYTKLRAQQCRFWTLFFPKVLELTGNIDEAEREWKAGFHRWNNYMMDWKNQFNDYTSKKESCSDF

For `O=C(O)/C=C/C(=O)O.Oc1cccc(CNCCc2c[nH]c3cc(F)ccc23)c1`, the Activity entry in data set [1] is on record as “Non-Toxic”. Besides, affinity in [2] was put at a Ki of 4.3 nM. Besides, in data set [3], the half-maximal inhibitory concentration (IC50) is 2000 nM. Further, the LD50 at 24 h in [4] is more than 100 mg/kg.
In the case of `CCN(C)C(=O)Oc1cccc(CNCCc2c[nH]c3cc(F)ccc23)c1` [listing 1 of 2 here], the inhibition in data set [5] was 37%; in data set [5] (filed as antagonist), 53%; on Acetylcholinesterase [6], 9% and 5%; in data set [9], 24% and 32%; against Cholinesterase [10], 93% and 97%. For the same compound, the outcome in the data set with Mus musculus [7] was inactive. The outcome with Mus musculus [8] was Active. In addition, the Ratio IC50 in the data set listed under Homo sapiens is 0.06 and 0.05. Further, the inhibition result in data set [11] is “Active”.
Consider `CCN(C)C(=O)Oc1cccc(CNCCc2c[nH]c3cc(F)ccc23)c1.O=C(O)/C=C/C(=O)O`, for which the Activity result in data set [1] is “Non-Toxic”. Further, the half-inhibitory concentration (IC50) at Cholinesterase [12] stood at 835 nM; on Acetylcholinesterase [13], 17600 nM. Also, the Drug metabolism result in data set [14] was “Metabolite_Detected”. Moreover, the LD50 at 24 h in [4] was more than 100 mg/kg.
As to `Oc1cccc(CNCCc2c[nH]c3cc(F)ccc23)c1` [listing 1 of 2 here], the inhibition constant (Ki) in data set [2] was determined as 11.4 nM.
Take `Fc1ccc2c(CCNCc3cccc(OCC(F)(F)C(F)F)c3)c[nH]c2c1`: the inhibition was found to be 106% in [5] (filed as antagonist), 6% at Acetylcholinesterase [6] and 88% in [9] (filed as antagonist). In addition, the Activity in data set [15] is 101%.
On Cholinesterase [12], `C[C@]12N[C@H](Cc3ccccc31)c1ccccc12` [DIZOCILPINE] yielded a half-maximal inhibitory concentration (IC50) of 16000 nM.
As to `CCN(C)C(=O)Oc1cccc(CNCCc2c[nH]c3cc(F)ccc23)c1` [listing 2 of 2 here], the IC50 against Cholinesterase [12] was 927 nM; at Acetylcholinesterase [13], 16500 nM.
`Oc1cccc(CNCCc2c[nH]c3cc(F)ccc23)c1` [listing 2 of 2 here]: the inhibition in data set [5] (filed as antagonist) was 104% and 85%; at Acetylcholinesterase [6] it was 8% and 2%; in [9] it was 33%; in data set [9] (filed as antagonist), 48%; on Cholinesterase [10] it was 11% and 8%. The outcome with Mus musculus [7] was Active. The Activity in [15] was 87.2%. For the same compound, the outcome with Mus musculus [8] was inactive.
Turning to `Fc1ccc2c(CCNCc3cccc(OCc4ccccc4)c3)c[nH]c2c1`, the inhibition in [5] (filed as antagonist) came out at 103%; on Acetylcholinesterase [6], 4%; in data set [9] it was 14%; against Cholinesterase [10], 2%.

The record behind these values is ChEMBL document CHEMBL4732122, “Pleiotropic prodrugs: Design of a dual butyrylcholinesterase inhibitor and 5-HT receptor antagonist with therapeutic interest in Alzheimer's disease” (Eur J Med Chem, 2021).
